Series [1] has as its target T1, Bifunctional epoxide hydrolase 2 (Homo sapiens, UniProt P34913).
T1 sequence (P34913 whole entry): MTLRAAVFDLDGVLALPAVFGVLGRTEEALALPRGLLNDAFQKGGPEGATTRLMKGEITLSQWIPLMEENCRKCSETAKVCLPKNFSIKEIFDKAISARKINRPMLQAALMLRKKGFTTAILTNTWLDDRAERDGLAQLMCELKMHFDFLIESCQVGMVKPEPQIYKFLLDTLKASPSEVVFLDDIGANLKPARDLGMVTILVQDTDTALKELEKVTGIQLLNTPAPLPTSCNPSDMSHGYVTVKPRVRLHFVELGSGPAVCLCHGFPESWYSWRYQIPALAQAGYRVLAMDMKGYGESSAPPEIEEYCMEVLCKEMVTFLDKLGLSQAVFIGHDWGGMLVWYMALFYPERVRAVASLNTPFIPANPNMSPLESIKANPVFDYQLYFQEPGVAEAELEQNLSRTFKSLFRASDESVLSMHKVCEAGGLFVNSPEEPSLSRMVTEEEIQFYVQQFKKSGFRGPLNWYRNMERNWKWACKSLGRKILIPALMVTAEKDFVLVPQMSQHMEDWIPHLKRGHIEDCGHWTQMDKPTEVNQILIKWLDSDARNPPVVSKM
Briefly: Inhibition of human soluble epoxide hydrolase pre-incubated for 5 mins at 30 degC before CMNPC fluorescent substrate addition by fluorimetric assay. An outline of the steps:
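Recombinant-free detail not given; human sEH at 0.96 nM preincubated with inhibitor 5 min at 30°C in 25 mM Bis-Tris/HCl, pH 7.0, then fluorescent substrate added at 5 μM. Fluorescence read-out; IC50 reported as mean of three separate measurements, assay standard error stated as 10–20%.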

The nature of series [2]: Solubility in water using 0.1 M pH 7.4 phosphate buffer by LC-MS/MS method. The series is classed as physicochemical. Summed up:
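Excess solid suspended in 0.1 M sodium phosphate buffer, pH 7.4; equilibrated by 1 h sonication then 24 h shaking; centrifuged. Supernatant analysed by LC-MS/MS, with amount calculated from a regression curve built for each compound from five standard solutions.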

A short description of series [3]: Stability in human liver microsomes aunder NADPH generating system at 37 degC for 60 mins by LC-MS/MS method. The series is classed as ADME, Microsome. Conditions: read-out: Stability. An outline of the steps:
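Test compound incubated with 0.125 mg human liver microsomal protein plus NADPH-generating system, shaken 37°C for 60 min. Remaining parent quantified by LC-MS/MS and expressed as percent; acid metabolites also monitored. Mean of triplicate independent analyses.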
Background: Microsomes from liver hold many membrane-bound enzymes, among them those of drug oxidation.

Data on eleven compounds can be found in ChEMBL document CHEMBL2069299, “Biologically active ester derivatives as potent inhibitors of the soluble epoxide hydrolase” (Bioorg Med Chem Lett, 2012).

A word on the pIC50: it is the IC50 on a negative log10 scale, so that one unit is a factor of ten. Low values mean a large IC50, high ones a small IC50. By solubility is commonly meant how much of the substance goes into solution per volume.

Each structure is given as a SMILES string. pIC50: −log10 of the molar value. ≈ marks a conversion by molar mass, not a printed value. Bounds are passed on as bounds.

In series [1], `CCOCCOCC(OC(=O)CCCNC(=O)NC12CC3CC(CC(C3)C1)C2)c1ccccc1` (stereo not given) showed a pIC50 of 8.40. Besides, the solubility in series [2] was 89 µg/mL (≈ 188 µM). Besides, the remaining at 1 h in series [3] amounted to 14%.
`CCCCC(C)OC(=O)CCCNC(=O)NC12CC3CC(CC(C3)C1)C2` (stereo not given) gave a pIC50 in series [1] of 8.40.
The compound `CCCCC(CC)OC(=O)CCCNC(=O)NC12CC3CC(CC(C3)C1)C2` (stereo not given) showed a pIC50 in series [1] of 8.40. Besides, in series [2], the solubility was found to be 3 µg/mL (≈ 7.92 µM). Moreover, the remaining at 1 h in series [3] was 4%.
In turn, `CCCCC(C#N)OC(=O)CCCNC(=O)NC12CC3CC(CC(C3)C1)C2` (stereo not given) had a pIC50 in series [1] of 7.92.
`CCOCCOCCOC(=O)CCCNC(=O)NC12CC3CC(CC(C3)C1)C2` had a pIC50 in series [1] of 7.17. In addition, the solubility in series [2] was 878 µg/mL (≈ 2210 µM). In addition, the remaining at 1 h in series [3] worked out at 10%.
Take `O=C(NC1CCCC(C(=O)O)C1)NC12CC3CC(CC(C3)C1)C2` (stereo not given): the negative logarithm of the IC50 (pIC50) in series [1] is 5.94. In series [3], the remaining at 1 h turned out to be 95%.
The compound `CCCCCOC(=O)C1CCCC(NC(=O)NC23CC4CC(CC(C4)C2)C3)C1` (stereo not given) showed a pIC50 in series [1] of 8.70.
In series [1], `CCCCC(CC)OC(=O)C1CCCC(NC(=O)NC23CC4CC(CC(C4)C2)C3)C1` (stereo not given) gave a pIC50 of 8.52. The compound also gave a solubility in series [2] of 1 µg/mL (≈ 2.39 µM). Moreover, the remaining at 1 h in series [3] came out at 10%.
The corresponding values for `CCOCCOCC(OC(=O)C1CCCC(NC(=O)NC23CC4CC(CC(C4)C2)C3)C1)c1ccccc1` (stereo not given) are 8.05, 41 µg/mL (≈ 80 µM) and 32%.
Consider `CCCCCOC(=O)CCCNC(=O)NC12CC3CC(CC(C3)C1)C2`, for which the pIC50 in series [1] was 8.00. Moreover, the solubility in series [2] was determined as 2 µg/mL (≈ 5.71 µM). Moreover, the remaining at 1 h in series [3] was less than 1%.
Regarding `O=C(O)CCCNC(=O)NC12CC3CC(CC(C3)C1)C2`, the pIC50 in series [1] is 6.16. In series [3], the remaining at 1 h was 97%.
